Compound activity from PubChem.
In the library only some 1.8% were active in any assay of this set; here they are far more common.
GRK2 inh = blocks RNA aptamer binding to human GRK2. inhibition of aptamer binding, % at 10 µM. bead flow cytometry, FAM-aptamer displacement from GRK2. actives 0.59% (n = 330,000);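 active means inhibition of aptamer binding above 40%, roughly 3 SD of noise, on plates passing a quality check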;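 further: median bead fluorescence of bound FAM aptamer so fluorescent compounds give negative values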
Target sequence (P25098 whole entry, looked up): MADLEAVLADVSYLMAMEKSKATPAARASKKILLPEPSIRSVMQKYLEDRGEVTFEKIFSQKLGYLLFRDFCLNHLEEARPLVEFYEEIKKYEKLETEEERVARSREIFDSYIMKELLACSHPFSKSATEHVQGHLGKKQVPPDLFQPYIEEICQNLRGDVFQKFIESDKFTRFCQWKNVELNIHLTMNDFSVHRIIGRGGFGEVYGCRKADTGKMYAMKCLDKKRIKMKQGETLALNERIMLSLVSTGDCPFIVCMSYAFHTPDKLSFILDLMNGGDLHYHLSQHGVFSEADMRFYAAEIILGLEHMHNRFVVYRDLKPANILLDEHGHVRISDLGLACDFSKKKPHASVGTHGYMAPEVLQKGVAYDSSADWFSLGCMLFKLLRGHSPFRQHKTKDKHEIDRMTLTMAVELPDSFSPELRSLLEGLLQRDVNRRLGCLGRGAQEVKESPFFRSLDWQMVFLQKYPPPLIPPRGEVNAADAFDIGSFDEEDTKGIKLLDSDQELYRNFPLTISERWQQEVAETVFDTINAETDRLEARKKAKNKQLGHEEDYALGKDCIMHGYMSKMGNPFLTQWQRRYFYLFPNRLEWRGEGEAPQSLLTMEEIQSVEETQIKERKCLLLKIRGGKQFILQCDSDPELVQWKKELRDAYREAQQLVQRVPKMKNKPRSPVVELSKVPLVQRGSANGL
DDE Tn6 FP inh = DD(E)-Tn6 binding inhibition, primary FP screen. AID 720509. Fibrin DD(E) TRITC-Tn6 fluorescence polarization displacement. P02675. actives 0.21% (n = 370,000). inhibition, % at 8.3 µM;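 active means inhibition above a per-campaign cutoff: mean of compounds within control limits plus 3 SD, cut at about 15% in these data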;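 further: 0% = median of all compound wells on the plate and 100% = blocking peptide control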
ARNT TACC3 PPI = disruptors of human ARNT/TACC3 interaction; AID 623870; AlphaScreen His-ARNT PAS-B/GST-TACC3 binding, luminescence; TACC3 fragment carries E629A point mutation; inhibition, % at 9.99 µM; Q9Y6A5; actives 0.66% (n = 390,000);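 active means mean inhibition of replicates at least 50% and at least half of replicates each reaching 50%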;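 further: 0% = complete ARNT plus TACC3 wells and 100% = ARNT alone without TACC3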
CAL PDZ FP-1 = blocks peptide binding to the human CAL PDZ domain; Q9HD26; purified CAL PDZ, TMR-peptide fluorescence polarization, 1 h; inhibition, % at 24.9 µM; actives 0.92% (n = 300,000);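 active means mean inhibition of at least 30% with at least half of replicates also reaching 30%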;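 further: 0% = DMSO neutral control and 100% = excess unlabeled competitor peptide PRC23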
CAL PDZ FP-2 = inhibitors of human CAL PDZ peptide binding | inhibition, % at 20 µM | purified CAL PDZ, TMR-peptide fluorescence polarization, 1 h | Q9HD26 | AID 504414 | actives 0.02% (n = 330,000);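 active means highest replicate inhibition of at least 40%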;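 further: plate controls were DMSO neutral control wells for no effect and unlabeled competitor peptide control wells for full effect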
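Control set: unlabelled peptide and DMSO controls / Material: purified CerCALP PDZ construct / Timing: 1 h incubation at room temperature before polarization reading / Doses: 20 µM, one dose / Detection: fluorescence polarization (mP)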
DDE Tn7 FP inh = DD(E)-Tn7 binding inhibition, primary FP screen; FP displacement of FITC-Tn7 peptide from fibrin DD(E); 0% = median of compound wells per plate; inhibition, % at 8.3 µM; actives 0.13% (n = 370,000); AID 720508;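 active means inhibition above the mean of compounds falling within the control limits plus 3 SD of them, cut at about 14% in these data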;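 further: 0% = plate median of compound wells and 100% = 10 µM Aha-Tn7 peptide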
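Assay system: Fibrin-DD(E) protein isolated from polymerized human fibrin clots; read-out basis: percent inhibition; medium: Tris/NaCl/CaCl2 buffer, pH 7.8; signal: FP measurement; incubation: 10 min plus 3 h, room temperature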
ARNT Alpha ctr = AlphaScreen artifact in ARNT/TACC3 counter-screen; shares compounds with ARNT TACC3 PPI; His-ARNT PASB-GST AlphaScreen artifact counter-screen, luminescence; AC50, µM (doses to about 68 µM), inactives show at the highest dose activity change, negative = signal decrease; actives 50% (n = 1,200);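 active means every separate test run was called active for a drop in luminescence, with AC50 within twice the top valid dose, actives reach about 71 µM in these data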
Active calls of the source: *; . = no result shown; [ ] = remark or other dose.

SMILES	GRK2 inh	DDE Tn6 FP inh	ARNT TACC3 PPI	CAL PDZ FP-1	CAL PDZ FP-2	DDE Tn7 FP inh	ARNT Alpha ctr
O=C(O)c1ccc(Br)c(S(=O)(=O)N2CCCC2)c1	0	5	60*	-4	-3	7	10%
CC(C)NC(=O)N(C)C[C@H]1OCCCC[C@H](C)Oc2ccc(NC(=O)Cc3ccccc3)cc2C(=O)N([C@H](C)CO)C[C@H]1C	.	.	106*	.	.	.	-3%[42 µM]
O=C(COC(=O)c1ccc(F)cc1F)Nc1cc(S(=O)(=O)N2CCOCC2)ccc1Cl	.	-6	-4	1	-2	0	.
CCn1ccnc1CN(C)C(=O)C1CCC(=O)N(CCc2cccc(F)c2)C1 (stereo not drawn)	3	3	3	2	-1	-7	.
CCOC(=O)N1CCN(C(=O)CSc2ccc3nnc(-c4ccccn4)n3n2)CC1	2	14	42*	-4	1	-3	2%
CN(C)CCCN1C(=O)c2cccc3c(Br)ccc(c23)C1=O	0	-7	-4	-3	-3	-3	.
CCC(=O)Nc1ccc2c(c1)OC[C@@H](C)N(C(=O)CN1CCOCC1)C[C@@H](C)[C@H](OC)CN(C)C2=O	.	.	-4	.	.	.	.
CN(C(=O)c1ccc2c(c1)CCN2S(C)(=O)=O)c1ccccc1	1	7	-9	2	-1	6	.
CN(Cc1ccccc1)C(=O)c1[nH]cnc1C(=O)Nc1nccs1	3	3	55*	-5	-1	8	-30%
CN1/C(=N\O)c2cccc3cccc1c23	0	-7	52*	-1	-1	8	-25%
O=C(NCCCNCCCNC(=O)c1ccc(/C=N/O)nc1)c1ccc(/C=N/O)nc1	1	0	56*	.	0	-1	66µM*
COc1ccc(C(CC(=O)O)NC(=O)c2cccs2)cc1 (stereo not drawn)	0	1	-1	.	0	3	.
O=C(C[C@H]1C[C@@H]2c3cc(NC(=O)c4cccnc4)ccc3O[C@@H]2[C@H](CO)O1)NCC1CC1	.	.	1	.	.	.	.
O=S(=O)(N[C@@H]1CC[C@H](CCn2cc(-c3ccccn3)nn2)O[C@H]1CO)c1cccc(Cl)c1	.	.	69*	.	.	.	34µM*
COc1ccc(S(=O)(=O)N(C)CC(=O)N2CCCC2)cc1OC	2	3	-2	-2	0	0	.
CCOc1ccccc1-n1c(SCC(=O)N(CC)CC)nnc1-c1ccccn1	0	-5	14	.	0	3	.
O=C(NCCCn1ccnc1)C(=O)NCC1OCCCN1S(=O)(=O)c1ccccc1 (stereo not drawn)	0	6	40*	1	-1	-5	-11%
CCn1c(SCC(=O)Nc2cccc(OC)c2)nc2ccccc2c1=O	5	-4	-1	0	-2	-1	.
C[C@H](CO)N1C[C@H](C)[C@H](CN(C)S(=O)(=O)c2ccc(F)cc2)Oc2ccc(NC(=O)C3CCCCC3)cc2CC1=O	.	.	-10	.	.	.	.
C[C@@H]1CN([C@@H](C)CO)C(=O)c2cc(-c3ccc(C#N)cc3)cnc2O[C@@H]1CN(C)C(=O)Nc1ccc(F)cc1	.	.	-2	.	.	.	.
Cc1cccc(N2CCN(C(=O)c3ccc4c(c3)CCN4S(C)(=O)=O)CC2)c1C	2	-5	-5	-4	-3	-6	.
Cc1noc(/C=C/N(C)C)c1S(=O)(=O)N1CCCC(C(=O)NCc2ccc(Cl)cc2)C1 (stereo not drawn)	2	0	-5	0	-1	-1	.
CCC(=O)N(C)C[C@@H]1Oc2cc(-c3ccc(C#N)cc3)ccc2S(=O)(=O)N([C@H](C)CO)C[C@H]1C	.	.	-5	.	.	.	.
O=C(NCc1ccccc1Cl)C1CCC(=O)N(CCCN2CCCC2=O)C1 (stereo not drawn)	1	-9	-7	0	0	7	.
Cc1cc(=O)n2c3c(c4c(cc13)c(CN(C)C)cc(=O)n4C)OC2	.	-7	34*	-3	0	-3	-21%
SMILES	GRK2 inh	DDE Tn6 FP inh	ARNT TACC3 PPI	CAL PDZ FP-1	CAL PDZ FP-2	DDE Tn7 FP inh	ARNT Alpha ctr
Cc1ccnc2nc(C(=O)Nc3nc(-c4ccccn4)cs3)nn12	4	1	66*	-6	-1	0	14µM*
Nc1ccc2nn(-c3ccc(F)cc3)nc2c1	0	1	17*	-6	10	3	-25%
O=C(Nc1nnc(SCc2ccc(F)cc2)s1)c1ccccn1	.	3	79*	-1	0	2	17µM*
CC(C)C#Cc1ccc2c(c1)O[C@@H](CN(C)C(=O)CN(C)C)[C@@H](C)CN([C@@H](C)CO)S2(=O)=O	.	.	99*	.	.	.	-13%[38 µM]
O=C(N[C@@H]1CC[C@H](CCn2cc(-c3ccccn3)nn2)O[C@H]1CO)c1ccncc1	.	.	57*	.	.	.	31µM*
O=C(NNc1ccccn1)C(=O)NNS(=O)(=O)c1ccc(Cl)cc1	1	-4	58*	.	-3	-6	-6%
COc1cc(NC(=O)CSc2ccc(-c3ccccn3)nn2)cc(OC)c1	0	-6	59*	-1	-5	-6	11µM*
CN(CCC#N)C(=O)COC(=O)C1c2ccccc2Oc2ccccc21	4	1	-1	-5	-2	0	.
C[C@H](CO)N1C[C@H](C)[C@H](CN(C)C(=O)NC2CCCCC2)Oc2ccc(NS(=O)(=O)c3cccs3)cc2CC1=O	.	.	59*	.	.	.	0%[42 µM]
COc1ccc(Cn2nnnc2C(c2ccccn2)N2CCN(c3cc(Cl)ccc3C)CC2)cc1 (stereo not drawn)	0	-2	-6	-3	0	3	.
O=C(COC(=O)CCc1ccccc1)Nc1ncc(Cl)cc1Cl	0	5	-5	-2	0	-2	.
COc1ccc2c3c(cccc13)C(=O)N(O)C2=O	4	1	.	1	0	1	.
COc1ccccc1C=NN=C(N)C(N)=NN=Cc1ccccc1OC	.	-10	-3	-3	1	0	.
CC(Nc1nc(-c2ccc(F)cc2)cs1)c1nc2cc(Cl)c(N3CCCCC3)cc2n1CCCO (stereo not drawn)	3	0	-9	-2	0	2	.
CC1(C)CC(=O)C2=C(C1)Nc1ccccc1NC2c1ccc([N+](=O)[O-])cc1 (stereo not drawn)	.	5	-8	-3	-1	-1	.
COc1ccc(-c2ccccc2C2=CC(=O)CC(C)(C)C2=O)cc1	.	2	.	.	.	4	.
COc1cc2ncnc(NCCCN3CCOCC3)c2cc1OC	0	-3	-4	4	-2	-2	.
